This note sets out measurements from ChEMBL document CHEMBL1142885, “Evaluation of [11C]hemicholinium-15 and [18F]hemicholinium-15 as new potential PET tracers for the high-affinity choline uptake system in the heart” (Bioorg Med Chem, 2007).

What all share (details): in vivo
Series [1] in a line: Biodistribution in Fisher rat left atrium at 1 to 3 mCi, iv after 20 mins. The series is classed as ADME, organism-based, Cardiac atrium. The method in brief: (§1)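 Fisher rats (200–300 g) given [¹¹C]HC-15 or [¹⁸F]HC-15 (1–3 mCi, sub-pharmacologic) by tail-vein iv injection under conscious restraint. Sacrificed by decapitation under halothane anesthesia at 20 min, tissues excised and weighed, decay-corrected radioactivity gamma-counted. Expressed as %ID and %ID/g; values are the average of four rats.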

The subject of the next series is Septum. Description: Biodistribution in Fisher rat septum at 1 to 3 mCi, iv after 20 mins. The series is classed as ADME, organism-based. A digest of the protocol:
as §1

For the next series, the system named is Lung. Description: Biodistribution in Fisher rat lung at 1 to 3 mCi, iv after 20 mins. The series is classed as ADME, organism-based. A digest of the protocol:
as §1

The subject of the next series is Blood. In words: Biodistribution in Fisher rat blood at 1 to 3 mCi, iv after 20 mins. The series is classed as ADME, organism-based. A digest of the protocol: as §1
A further series relates to Liver. In words: Biodistribution in Fisher rat liver at 1 to 3 mCi, iv after 20 mins. In kind it is ADME, organism-based. A digest of the protocol: as §1
Series [2] in a line: Biodistribution in Fisher rat left ventricle at 1 to 3 mCi, iv after 20 mins. In kind it is ADME, organism-based, Heart left ventricle. The method in brief: as §1
The next series concerns Brain. In words: Biodistribution in Fisher rat brain at 1 to 3 mCi, iv after 20 mins. In kind it is ADME, organism-based. The method in brief:
as §1

Series [3] is described as follows: Biodistribution in Fisher rat right atrium at 1 to 3 mCi, iv after 20 mins. In kind it is ADME, organism-based, Cardiac atrium. The method in brief:
as §1

The test system of a further series is Kidney. Description: Biodistribution in Fisher rat kidney at 1 to 3 mCi, iv after 20 mins. The series is classed as ADME, organism-based. The method in brief: as §1
The nature of series [4]: Biodistribution in Fisher rat skeletal muscle s at 1 to 3 mCi, iv after 20 mins. The series is classed as ADME, organism-based, Muscle tissue. A digest of the protocol: as §1
Series [5] is described as follows: Biodistribution in Fisher rat right ventricle at 1 to 3 mCi, iv after 20 mins. In kind it is ADME, organism-based, Heart right ventricle. The method in brief:
as §1

Series [6] can be described thus: Biodistribution in Fisher rat atrioventricular node at 1 to 3 mCi, iv after 20 mins. The series is classed as ADME, organism-based. The method in brief:
as §1

For a further series, the system named is Solar plexus. In words: Biodistribution in Fisher rat solar plexus at 1 to 3 mCi, iv after 20 mins. The series is classed as ADME, organism-based. The method in brief: as §1
Series [7] is described as follows: Biodistribution in Fisher rat urine at 1 to 3 mCi, iv after 20 mins. In kind it is ADME, organism-based. The method in brief: as §1

For the molecule `C[N+]1([11CH3])CCOC(O)(c2ccccc2)C1.O=S(=O)([O-])C(F)(F)F` (stereo not drawn), the Drug uptake in [1] was 0.526 % ID/g; in the series with Septum, 0.01 % ID/g; in the series on Lung it was 1.302 % ID/g; in the series on Blood it was 0.181 % ID/g; with Liver, 6.284 % ID/g; in series [2] it was 0.859 % ID/g. The Drug uptake with Brain amounted to 0.022 % ID/g; in series [3] it was 0.488 % ID/g; with Kidney, 3.618 % ID/g; in series [4], 0.091 % ID/g; in series [5], 1.316 % ID/g; in series [6], 1.083 % ID/g. Moreover, the results for the Drug uptake (in the series with Solar plexus; in [7]) were 0.938 % ID/g and 31.835 % ID/g, respectively.

`C[N+]1(C[18F])CCOC(O)(c2ccccc2)C1.O=S(=O)([O-])C(F)(F)F` (stereo not drawn): the Drug uptake in [1] was 0.796 % ID/g; in the series with Septum, 1.557 % ID/g; in the series with Lung, 3.423 % ID/g; in the series on Blood, 0.201 % ID/g; in the series on Liver, 4.378 % ID/g; in series [2] it was 1.28 % ID/g. Besides, the Drug uptake came out at 0.046 % ID/g in the series on Brain; 0.756 % ID/g in [3]; 11.651 % ID/g with Kidney; 0.145 % ID/g in [4]; 0.037 % ID/g in [5]; 0.793 % ID/g in [6]. The Drug uptake in the series with Solar plexus was 0.744 % ID/g; in series [7], 17.434 % ID/g.
